In ChEMBL document CHEMBL4673214, “Synthesis and antibacterial bioactivities of cationic deacetyl linezolid amphiphiles” (Eur J Med Chem, 2018):
In brackets after ≈: the same amount, converted by molar mass. Activity calls are given as the source filed them. The calls are words filed in the database; no cut-off is given here.

Key:
[1] = tested on: Enterococcus faecalis; test: Antibacterial activity against Enterococcus faecalis ATCC 29212 assessed as reduction in bacterial growth incubated 16 to 20 hrs by CLSI-based broth microdilution method; assay type: functional; conditions: time 16-20 hrs
Procedure, shortened: (§1)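 Broth microdilution following CLSI, in cation-adjusted Mueller-Hinton broth. Inoculum from a 4-6 h culture (~10^8 CFU/mL), diluted to ~10^6 CFU/mL. Water stocks were serially diluted in MHB (256 to 0.5 µg/mL) and mixed 1:1 with the inoculum. Plates ran 16-20 h at 37 °C. MIC was read visually. Each concentration was tested in duplicate, and the experiment was repeated at least twice.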

[2] = tested on: Salmonella enterica; test: Antibacterial activity against Salmonella enterica ATCC 8387 assessed as reduction in bacterial growth incubated for 16 to 20 hrs by CLSI-based broth microdilution method; assay type: functional; conditions: time 16-20 hrs; procedure, shortened: as §1
[3] = tested on: Staphylococcus aureus; test: Antibacterial activity against methicillin-resistant Staphylococcus aureus clinical isolate 3 assessed as reduction in bacterial growth incubated for 16 to 20 hrs by CLSI-based broth microdilution method; assay type: functional; conditions: time 16-20 hrs
Procedure, shortened: (§2)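 Clinical isolates tested by broth microdilution in cation-adjusted Mueller-Hinton broth. Cultures grown 4-6 h (~10^8 CFU/mL) were diluted to ~10^6 CFU/mL and mixed 1:1 with compound serial dilutions made from 256 down to 0.5 µg/mL (pre-mixing). Plates held at 37 °C for 16-20 h, then read for growth. Each concentration run in duplicate, whole experiment at least twice.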

[4] = tested on: Enterobacteriaceae; test: Antibacterial activity against NDM1 producing carbapenem-resistant Enterobacteriaceae clinical isolate 6 assessed as reduction in bacterial growth incubated for 16 to 20 hrs by CLSI-based broth microdilution method; assay type: functional; conditions: time 16-20 hrs; procedure, shortened: as §2
[5] = tested on: Staphylococcus aureus; test: Antibacterial activity against methicillin-resistant Staphylococcus aureus clinical isolate 10 assessed as reduction in bacterial growth incubated for 16 to 20 hrs by CLSI-based broth microdilution method; assay type: functional; conditions: time 16-20 hrs; procedure, shortened: as §2
[6] = tested on: Klebsiella pneumoniae; test: Antibacterial activity against carbapenem-resistant Klebsiella pneumoniae clinical isolate 7 assessed as reduction in bacterial growth incubated for 16 to 20 hrs by CLSI-based broth microdilution method; assay type: functional; conditions: time 16-20 hrs; procedure, shortened: as §2
[7] = tested on: Enterobacteriaceae; test: Antibacterial activity against NDM1 producing carbapenem-resistant Enterobacteriaceae clinical isolate 3 assessed as reduction in bacterial growth incubated for 16 to 20 hrs by CLSI-based broth microdilution method; assay type: functional; conditions: time 16-20 hrs; procedure, shortened: as §2
[8] = tested on: Cell membrane; test: Induction of inner membrane permeabilization in Escherichia coli ATCC 25922 at 20 ug/ml measured for 12 mins by propidium iodide staining based fluorescence microscopic analysis; conditions: dose 20.0 µg/ml
Procedure, shortened: (§3)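 Mid-log bacteria were washed and resuspended at ~10^8 CFU/mL and preincubated with propidium iodide (10 µM stock) for 30 min (S. aureus) or 40 min (E. coli). Fluorescence (ex 535/em 617 nm) was read on a plate for an 8 min baseline, then every 2 min for 12 min after compound at 20 µg/mL final. Water served as control.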

[9] = tested on: Klebsiella pneumoniae; test: Antibacterial activity against carbapenem-resistant Klebsiella pneumoniae clinical isolate 3 assessed as reduction in bacterial growth incubated for 16 to 20 hrs by CLSI-based broth microdilution method; assay type: functional; conditions: time 16-20 hrs; procedure, shortened: as §2
[10] = tested on: Cell membrane; test: Induction of inner membrane permeabilization in Staphylococcus aureus ATCC 29213 at 20 ug/ml measured for 12 mins by propidium iodide staining based fluorescence microscopic analysis; conditions: dose 20.0 µg/ml; procedure, shortened: as §3
[11] = tested on: Staphylococcus aureus; test: Antibacterial activity against methicillin-resistant Staphylococcus aureus clinical isolate 9 assessed as reduction in bacterial growth incubated for 16 to 20 hrs by CLSI-based broth microdilution method; assay type: functional; conditions: time 16-20 hrs; procedure, shortened: as §2
[12] = tested on: Staphylococcus aureus; test: Antibacterial activity against methicillin-resistant Staphylococcus aureus clinical isolate 2 assessed as reduction in bacterial growth incubated for 16 to 20 hrs by CLSI-based broth microdilution method; assay type: functional; conditions: time 16-20 hrs; procedure, shortened: as §2
[13] = tested on: Escherichia coli; test: Antibiofilm activity against Escherichia coli ATCC 25922 assessed as inhibition of biofilm formation incubated for 24 hrs by crystal violet staining assay; assay type: functional
Procedure, shortened: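 Twofold serial dilutions in MHB received 1:1000-diluted exponential-phase bacteria and were incubated 24 h at 37 °C. Wells were rinsed, stained with 0.1% crystal violet for 10 min and dissolved in ethanol, and OD540 was read. MBIC80 was the concentration inhibiting 80% of biofilm formation versus untreated wells, taken from dose-response curves.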

[14] = tested on: Escherichia coli; test: Antibiofilm activity against 72 hrs preformed biofilm of Escherichia coli ATCC 25922 assessed as biofilm viability at 8 ug/ml incubated for 24 hrs by […] (reference value: 16.1 log10CFU); assay type: functional; conditions: dose 8 µg/ml
Procedure, shortened: (§4)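 E. coli from mid-log phase was diluted to ~10^5 CFU/mL in M9 medium with 0.02% casamino acids and 0.5% glycerol and formed biofilm without shaking for 72 h. Wells were PBS-washed, then treated with 2-128 µg/mL for 24 h at 37 °C; medium-only wells served as control. Cells were released with trypsin-EDTA and plated as tenfold dilutions. Viability was given as log10 CFU/well.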

[15] = Hemolytic activity in sheep RBC incubated for 1 hr; assay type: ADME, cell-based, Ovis aries, Erythrocyte; conditions: sheep red blood cells (erythrocytes)
Procedure, shortened: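 Sheep RBCs were resuspended at 5% in PBS and mixed 3:1 with serial dilutions (2560 to 5 µg/mL, pre-mixing levels), then incubated 1 h at 37 °C. After centrifugation, supernatant A540 was read. Hemolysis % was calculated as (A−A0)/(Atotal−A0)×100, with untreated RBCs as 0% and 0.1% Triton X-100 as total lysis.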

[16] = tested on: Escherichia coli; test: Antibiofilm activity against 72 hrs preformed biofilm of Escherichia coli ATCC 25922 assessed as biofilm viability at 64 ug/ml incubated for 24 hrs by […] (reference value: 16.1 log10CFU); assay type: functional; conditions: dose 64 µg/ml; procedure, shortened: as §4
[17] = tested on: Escherichia coli; test: Resistance ratio of compound MIC for Escherichia coli ATCC 25922 after 20 passages to compound MIC for Escherichia coli ATCC 25922 after 16 to 20 hrs by CLSI-based broth microdilution method; assay type: functional
Procedure, shortened: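 Serial passaging: after each 24 h MIC assay, cells grown at 1/2 MIC were transferred and the MIC assayed again, for 20 passages. Done with S. aureus, E. coli and MRSA. MIC plotted against days of passage. Experiment repeated twice.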

[18] = tested on: HeLa; test: Cytotoxicity against human HeLa cells assessed as cell morphology at 1 to 4 ug/mL incubated for 24 hrs by optical microscopy; assay type: cell-based; conditions: dose 1-4 µg/ml
Procedure, shortened: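 HeLa cells were kept in DMEM with 10% FBS at 37 °C and 5% CO2. Cells were seeded in 12-well plates, allowed to adhere overnight and exposed to 1, 2 or 4 µg/mL for 24 h. Untreated wells were the negative control and 0.1% Triton X-100 the positive control. After a PBS wash, morphology was imaged by inverted microscopy with a 10× objective. Three repeats.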

[19] = tested on: Escherichia coli; test: Antibiofilm activity against 72 hrs preformed biofilm of Escherichia coli ATCC 25922 assessed as biofilm viability at 128 ug/ml incubated for 24 hrs by […] (reference value: 16.1 log10CFU); assay type: functional; conditions: dose 128 µg/ml; procedure, shortened: as §4
[20] = tested on: Escherichia coli; test: Antibiofilm activity against 72 hrs preformed biofilm of Escherichia coli ATCC 25922 assessed as biofilm viability at 32 ug/ml incubated for 24 hrs by […] (reference value: 16.1 log10CFU); assay type: functional; conditions: dose 32 µg/ml; procedure, shortened: as §4

## C[C@@H](O)[C@H]1C(=O)N2C(C(=O)O)=C(S[C@@H]3CN[C@H](C(=O)N(C)C)C3)[C@H](C)[C@H]12 [MEROPENEM]
[1]
  MIC: 4 µg/mL (≈ 10.4 µM)
[2]
  MIC: < 0.125 µg/mL
[3]
  MIC: 32 µg/mL (≈ 83.4 µM)
[4]
  MIC: 2 µg/mL (≈ 5.22 µM)
[5]
  MIC: 32 µg/mL (≈ 83.4 µM)
[6]
  MIC: > 64 µg/mL
[7]
  MIC: 64 µg/mL (≈ 167 µM)
[8]
  Activity: inactive
[9]
  MIC: 2 µg/mL (≈ 5.22 µM)
[10]
  Activity: inactive
[11]
  MIC: 64 µg/mL (≈ 167 µM)
[12]
  MIC: 64 µg/mL (≈ 167 µM)

## CCCCCCCCCCCN(C[C@H]1CN(c2ccc(N3CCOCC3)c(F)c2)C(=O)O1)C(=O)[C@@H](N)CCCCN.Cl.Cl
[13]
  MBIC80: 61.9 µg/mL
  MBIC90: 72.6 µg/mL
[1]
  MIC: 4 µg/mL
[2]
  MIC: 16 µg/mL
[3]
  MIC: 2 µg/mL
[4]
  MIC: 16 µg/mL
[5]
  MIC: 4 µg/mL
[14]
  Activity: 8 log10CFU
[15]
  HC50 at 1 h: 100 µg/mL
[6]
  MIC: 16 µg/mL
[7]
  MIC: 16 µg/mL
[16]
  Activity: 6 log10CFU
[17]
  Ratio: 2
[8]
  Activity: Active
[9]
  MIC: 16 µg/mL
[18]
  Activity: Non-Toxic
[19]
  Activity: 5.3 log10CFU
[10]
  Activity: Active
[20]
  Activity: 6.1 log10CFU
[11]
  MIC: 4 µg/mL
[12]
  MIC: 4 µg/mL
